Key:
[1] = system: Rattus norvegicus; test: Antinociceptive activity in rat assessed as reversal of complete Freund's adjuvant-induced pain at 3 mg/kg, iv after 3 hrs; type: functional
[2] = target: T1, Voltage-dependent N-type calcium channel subunit alpha-1B (Homo sapiens, UniProt Q00975); test: Inhibition of Cav2.2 expressed HEK293 cells assessed as inhibition of calcium flux by FLIPR assay in presence of 30 mM of potassium; type: cell-based
Summary of the method: (§1)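 Calcium influx was read with a calcium-sensitive dye on FLIPR Tetra in CBK cells expressing α1B-1, α2-δ and β3a with Kir2.3. Cells were preincubated with compound in 30 mM K+, then channels were opened by 1:1 addition of 140 mM K+ solution. Compounds were screened at 1 μM, then titrated over 10 points (0.001–30 μM) in quadruplicate, mean ± SD. Values are averages of n ≥ 3.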
Target sequence in this assay (Q00975 whole entry): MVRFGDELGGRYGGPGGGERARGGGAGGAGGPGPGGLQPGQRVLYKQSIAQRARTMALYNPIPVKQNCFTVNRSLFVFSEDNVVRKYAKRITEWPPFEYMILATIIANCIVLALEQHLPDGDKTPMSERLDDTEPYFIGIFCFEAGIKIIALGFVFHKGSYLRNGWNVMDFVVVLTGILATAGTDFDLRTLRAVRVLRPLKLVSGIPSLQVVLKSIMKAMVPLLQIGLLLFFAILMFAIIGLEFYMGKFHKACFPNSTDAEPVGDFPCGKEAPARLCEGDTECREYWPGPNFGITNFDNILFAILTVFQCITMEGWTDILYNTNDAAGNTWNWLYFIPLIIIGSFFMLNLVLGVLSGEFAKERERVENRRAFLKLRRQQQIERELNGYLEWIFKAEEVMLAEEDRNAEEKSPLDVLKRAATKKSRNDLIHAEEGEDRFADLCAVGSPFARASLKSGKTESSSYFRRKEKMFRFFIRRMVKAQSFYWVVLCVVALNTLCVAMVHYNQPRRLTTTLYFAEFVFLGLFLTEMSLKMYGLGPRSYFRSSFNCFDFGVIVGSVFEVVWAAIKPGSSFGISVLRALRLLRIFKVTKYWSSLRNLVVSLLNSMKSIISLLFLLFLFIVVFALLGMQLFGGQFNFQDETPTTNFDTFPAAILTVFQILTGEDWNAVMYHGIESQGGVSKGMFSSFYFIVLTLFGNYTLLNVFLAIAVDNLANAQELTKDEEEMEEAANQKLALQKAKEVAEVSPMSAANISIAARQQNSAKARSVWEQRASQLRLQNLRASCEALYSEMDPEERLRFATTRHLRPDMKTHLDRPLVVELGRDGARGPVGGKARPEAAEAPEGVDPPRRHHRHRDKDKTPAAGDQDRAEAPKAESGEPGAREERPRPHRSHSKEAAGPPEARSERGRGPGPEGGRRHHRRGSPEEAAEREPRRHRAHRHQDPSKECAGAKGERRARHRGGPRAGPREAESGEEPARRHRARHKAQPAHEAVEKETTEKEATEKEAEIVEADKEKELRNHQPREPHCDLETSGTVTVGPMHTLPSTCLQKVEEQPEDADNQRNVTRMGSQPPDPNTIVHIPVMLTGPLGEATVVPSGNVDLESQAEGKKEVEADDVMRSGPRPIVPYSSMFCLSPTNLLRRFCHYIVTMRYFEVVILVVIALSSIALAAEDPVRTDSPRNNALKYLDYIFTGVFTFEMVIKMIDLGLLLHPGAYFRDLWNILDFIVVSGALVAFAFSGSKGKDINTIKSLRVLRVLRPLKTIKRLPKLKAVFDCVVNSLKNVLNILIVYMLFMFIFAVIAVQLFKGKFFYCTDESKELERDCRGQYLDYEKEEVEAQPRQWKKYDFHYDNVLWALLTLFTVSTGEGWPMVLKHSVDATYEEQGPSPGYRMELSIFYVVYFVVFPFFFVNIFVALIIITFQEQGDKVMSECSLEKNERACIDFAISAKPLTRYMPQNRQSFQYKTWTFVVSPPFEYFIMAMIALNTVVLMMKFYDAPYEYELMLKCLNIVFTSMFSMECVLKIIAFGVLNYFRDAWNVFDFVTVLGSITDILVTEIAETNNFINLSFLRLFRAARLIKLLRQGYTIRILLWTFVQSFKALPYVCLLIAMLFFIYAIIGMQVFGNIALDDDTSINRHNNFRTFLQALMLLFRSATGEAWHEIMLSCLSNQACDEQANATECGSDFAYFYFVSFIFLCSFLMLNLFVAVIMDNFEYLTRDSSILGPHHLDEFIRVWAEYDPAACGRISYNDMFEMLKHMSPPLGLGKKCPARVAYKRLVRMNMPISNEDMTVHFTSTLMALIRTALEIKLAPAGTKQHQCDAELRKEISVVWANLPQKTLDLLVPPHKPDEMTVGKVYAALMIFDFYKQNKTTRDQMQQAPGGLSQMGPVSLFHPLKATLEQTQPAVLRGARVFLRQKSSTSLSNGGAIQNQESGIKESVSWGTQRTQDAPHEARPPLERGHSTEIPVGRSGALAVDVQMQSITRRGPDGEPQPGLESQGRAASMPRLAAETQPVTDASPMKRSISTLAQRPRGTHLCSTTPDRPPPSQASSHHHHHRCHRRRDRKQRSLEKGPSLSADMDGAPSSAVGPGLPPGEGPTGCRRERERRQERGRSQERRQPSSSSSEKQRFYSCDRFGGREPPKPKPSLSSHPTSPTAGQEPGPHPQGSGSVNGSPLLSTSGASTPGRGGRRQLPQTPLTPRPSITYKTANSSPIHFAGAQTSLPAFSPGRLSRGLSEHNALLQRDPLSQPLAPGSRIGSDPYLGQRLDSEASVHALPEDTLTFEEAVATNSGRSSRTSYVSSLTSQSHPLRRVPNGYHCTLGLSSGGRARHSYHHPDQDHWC

[3] = Metabolic stability in rat liver microsomes assessed as compound remaining at 1 uM after 1 hr; type: ADME, Microsome; details: read-out: Stability
Summary of the method: (§2)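 Compound at 1 μM was incubated with human or rat liver microsomes (1 mg/mL) for 1 h, and the percentage of parent remaining was determined.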

[4] = Half life in rat at 3 mg/kg, po and 1 mg/kg, iv; type: ADME, organism-based; details: in vivo
Summary of the method: (§3)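 Rat pharmacokinetics from iv and po arms: 0.6 mg/kg iv with 1.8 mg/kg po, or 1 mg/kg iv with 3 mg/kg po. AUC was normalized to po dose (μM·h·kg/mg). Clearance (mL/min/kg) and half-life come from the iv arm, and F% is oral bioavailability.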

[5] = Oral bioavailability in rat at 3 mg/kg; type: ADME, organism-based; details: in vivo; summary of the method: as §3
[6] = target: T2, hERG (Homo sapiens, UniProt Q12809); test: Displacement of [35S]-MK-0499 from human ERG at 10 uM; details: probe [35S]-MK-0499
T2 sequence (Q12809 whole entry): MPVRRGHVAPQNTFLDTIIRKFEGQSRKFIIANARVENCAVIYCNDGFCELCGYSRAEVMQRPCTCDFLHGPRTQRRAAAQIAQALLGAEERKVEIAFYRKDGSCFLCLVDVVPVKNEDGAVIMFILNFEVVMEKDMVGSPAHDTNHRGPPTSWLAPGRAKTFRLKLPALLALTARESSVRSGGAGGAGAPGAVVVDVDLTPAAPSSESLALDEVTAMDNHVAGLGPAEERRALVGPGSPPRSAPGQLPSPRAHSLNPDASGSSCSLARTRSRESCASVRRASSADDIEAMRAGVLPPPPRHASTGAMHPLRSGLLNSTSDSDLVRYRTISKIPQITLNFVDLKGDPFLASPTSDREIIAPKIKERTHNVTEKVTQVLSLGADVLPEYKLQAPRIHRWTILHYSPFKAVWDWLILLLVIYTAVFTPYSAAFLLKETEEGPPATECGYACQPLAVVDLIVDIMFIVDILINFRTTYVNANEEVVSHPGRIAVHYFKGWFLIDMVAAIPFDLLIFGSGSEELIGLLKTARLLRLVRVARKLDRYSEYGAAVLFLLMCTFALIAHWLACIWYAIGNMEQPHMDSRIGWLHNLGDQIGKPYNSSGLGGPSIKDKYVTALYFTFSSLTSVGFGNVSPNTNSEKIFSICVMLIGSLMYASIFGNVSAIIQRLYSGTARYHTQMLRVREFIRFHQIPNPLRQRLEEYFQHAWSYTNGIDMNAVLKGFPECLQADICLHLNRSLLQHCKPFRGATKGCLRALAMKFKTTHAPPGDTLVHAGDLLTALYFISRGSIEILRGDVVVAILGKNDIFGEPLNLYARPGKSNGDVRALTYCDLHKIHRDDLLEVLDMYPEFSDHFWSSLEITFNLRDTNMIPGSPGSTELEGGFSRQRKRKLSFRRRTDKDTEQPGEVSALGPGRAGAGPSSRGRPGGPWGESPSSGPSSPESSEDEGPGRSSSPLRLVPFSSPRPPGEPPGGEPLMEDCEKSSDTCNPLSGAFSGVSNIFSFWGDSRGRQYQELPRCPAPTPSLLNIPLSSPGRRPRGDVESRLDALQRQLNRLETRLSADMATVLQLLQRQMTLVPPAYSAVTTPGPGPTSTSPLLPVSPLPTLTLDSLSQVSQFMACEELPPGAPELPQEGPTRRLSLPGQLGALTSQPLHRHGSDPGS
Summary of the method: (§4)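 hERG binding was measured as displacement of 35S-labeled MK-0499 at single test concentrations.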

[7] = Plasma clearance in rat at 3 mg/kg, po and 1 mg/kg, iv; type: ADME, organism-based; summary of the method: as §3
[8] = target: T2, hERG; test: Displacement of [35S]-MK-0499 from human ERG at 1 uM; details: probe [35S]-MK-0499; summary of the method: as §4
[9] = Metabolic stability in human liver microsomes assessed as compound remaining at 1 uM after 1 hr; type: ADME, Microsome; details: read-out: Stability; summary of the method: as §2
[10] = system: Rattus norvegicus; test: Dose normalized AUC in rat at 1.8 mg/kg, po and 0.6 mg/kg, iv; type: ADME, organism-based; details: in vivo; summary of the method: as §3
[11] = system: Rattus norvegicus; test: Antinociceptive activity in rat assessed as reversal of complete Freund's adjuvant-induced pain at 3 mg/kg, iv after 1 hr; type: functional
[12] = target: T3, Cav1.2 (Homo sapiens, UniProt Q13936); test: Inhibition of Cav1.2 assessed as inhibition of calcium flux at 1 uM by cell based FLIPR assay
Summary of the method: (§5)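 Cav1.2 counterscreen using a related calcium-influx FLIPR assay, run as % inhibition at single concentrations or as a titration.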

[13] = target: T3, Cav1.2; test: Inhibition of Cav1.2 assessed as inhibition of calcium flux at 3 uM by cell based FLIPR assay; summary of the method: as §5
[14] = system: Rattus norvegicus; test: Antinociceptive activity in rat assessed as reversal of complete Freund's adjuvant-induced pain at 10 mg/kg, po after 3 hrs; type: functional
Summary of the method: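 Rats had complete Freund's adjuvant-induced inflammatory pain and got oral dosing. Allodynia was read at 1 and 3 h postdose. Percent reversal per rat = (postdose − predose)/(preinjury − predose). Groups had at least six animals, reported as mean + SEM.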

[15] = target: T1, Voltage-dependent N-type calcium channel subunit alpha-1B; test: Inhibition of Cav2.2 expressed HEK293 cells assessed as inhibition of calcium flux at 1 uM by FLIPR assay; type: cell-based; summary of the method: as §1
Target sequence in this assay (Q00975 whole entry, looked up): as the sequence (Q00975 whole entry) above

[16] = Oral bioavailability in rat; type: ADME, organism-based; details: in vivo; summary of the method: as §3
[17] = target: T1, Voltage-dependent N-type calcium channel subunit alpha-1B; test: Inhibition of Cav2.2 expressed HEK293 cells assessed as inhibition of calcium flux by FLIPR assay in presence of 4 mM of potassium; type: cell-based
Summary of the method: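 HEK-293-derived CBK cells coexpress α1B-1, α2-δ and β3a with Kir2.3. Compound was incubated in 4 mM K+ bath, holding about −90 mV. Ca2+ influx was read with a Ca-sensitive dye on FLIPR Tetra. Ten-point titrations ran 0.001–30 μM in quadruplicate, averaged ± SD to give IC50.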
Target sequence in this assay (Q00975 whole entry): as above

[18] = target: Voltage-dependent L-type calcium channel subunit alpha-1C (Homo sapiens, UniProt Q13936); test: Inhibition of Cav1.2 assessed as inhibition of calcium flux by cell based FLIPR assay; summary of the method: as §5
[19] = system: Rattus norvegicus; test: Dose normalized AUC in po dosed rat; type: ADME, organism-based; details: in vivo; summary of the method: as §3
[20] = Plasma clearance in rat; type: ADME, organism-based; summary of the method: as §3
[21] = system: Rattus norvegicus; test: Dose normalized AUC in rat at 3 mg/kg, po and 1 mg/kg, iv; type: ADME, organism-based; details: in vivo; summary of the method: as §3
[22] = Plasma concentration in rat complete Freund's adjuvant-induced pain model at 30 mg/kg, po after 3 hrs; type: ADME, organism-based; set-up: dose 30 mg/kg, route oral
Summary of the method: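 Satellite rats in CFA inflammatory pain study, 30 mg/kg po; plasma exposure (μM) at 3 h, n = 2, standard deviation.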

[23] = system: Rattus norvegicus; test: Antinociceptive activity in rat assessed as reversal of complete Freund's adjuvant-induced pain at 30 mg/kg, po after 1 hr; type: functional
Summary of the method: (§6)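 In the rat CFA inflammatory pain model, compound was given orally at 30 mg/kg and allodynia was read at 1 and 3 h postdose. Average % reversal = (postdose − predose)/(preinjury − predose) for each rat, n = 6. Plasma exposure at 3 h was measured in satellite rats (n = 2).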

[24] = system: Rattus norvegicus; test: Antinociceptive activity in rat assessed as reversal of complete Freund's adjuvant-induced pain at 30 mg/kg, po after 3 hrs; type: functional; summary of the method: as §6
[25] = system: Mus musculus; test: Antinociceptive activity in Cav2.2 expressing wild type mouse SNL neuropathic pain model assessed as reversal of mechanical allodynia at 30 mg/kg, po after 2 hrs; type: functional
Summary of the method: (§7)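 Cav2.2+/+ and Cav2.2−/− mice underwent spinal nerve ligation, then got a single 30 mg/kg oral dose. Mechanical allodynia was scored 2 h postdose.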

[26] = system: Mus musculus; test: Antinociceptive activity in Cav2.2 deficient mouse SNL neuropathic pain model assessed as reversal of mechanical allodynia at 30 mg/kg, po after 2 hrs; type: functional; summary of the method: as §7

Compound `O=C(c1ccccc1OC(F)(F)F)N1CCC(N(C2CC2)S(=O)(=O)c2cccc(C(F)(F)F)c2)CC1` has an Activity [1] of 17%, an IC50 [2] of 120 nM and a remaining at 1 h, 1 µM [3] of 21%. For the same compound, the half-life [4] was 1.6 h, the bioavailability [5] was 47% and the inhibition at 10 µM [6] was 75%. For the same compound, the clearance [7] was 65 mL/min/kg, the inhibition at 1 µM [8] was 21% and the remaining at 1 h, 1 µM [9] was 1%. The AUC/dose [10] was 0.23 µM·kg·h/mg and the Activity [11] was 23%.
With `CN(C)c1cccc(C(=O)N2CCC(N(C3CC3)S(=O)(=O)c3cccc(C(F)(F)F)c3)CC2)c1` the inhibition at 1 µM [12] was 40%, the IC50 [2] was 240 nM and the inhibition at 3 µM [13] was 63%. The inhibition at 10 µM [6] was 51% and the inhibition at 1 µM [8] was 0%.
`CC(C)C[C@H](CN)CC(=O)O` [PREGABALIN] gave an Activity [14] of 58%.
Compound `NC(=O)c1ccccc1C(=O)N1CCC(N(C2CC2)S(=O)(=O)c2cccc(C(F)(F)F)c2)CC1` has an inhibition at 1 µM [12] of 11%, an inhibition at 3 µM [13] of 17% and an inhibition [15] of 15%.
`CCCN(C1CCN(Cc2c(OC)cccc2OC)CC1)S(=O)(=O)c1cccc(C(F)(F)F)c1` gave an IC50 [2] of 120 nM, a bioavailability [16] of 4% and an inhibition at 1 µM [8] of 91%. The IC50 [17] was 4800 nM, the IC50 [18] was 3200 nM and the AUC/dose [19] was 0.007 µM·kg·h/mg. The clearance [20] was 169 mL/min/kg.
`NC(=O)c1cccc(C(=O)N2CCC(N(C3CC3)S(=O)(=O)c3cccc(C(F)(F)F)c3)CC2)c1` showed an inhibition [15] of 0%.
`CS(=O)(=O)c1ccccc1C(=O)N1CCC(N(C2CC2)S(=O)(=O)c2cccc(C(F)(F)F)c2)CC1` showed an inhibition at 1 µM [12] of 19%, an IC50 [2] of 660 nM and a remaining at 1 h, 1 µM [3] of 45%. The half-life [4] was 0.91 h, the bioavailability [5] was 100% and the AUC/dose [21] was 1.06 µM·kg·h/mg. For the same compound, the inhibition at 3 µM [13] was 39%, the inhibition at 10 µM [6] was 67% and the concentration at 3 h [22] was 2400 nM. The Activity [23] was 47%, the clearance [7] was 36 mL/min/kg and the inhibition at 1 µM [8] was 1%. The Activity [24] was 45% and the remaining at 1 h, 1 µM [9] was 73%.
With `O=C(c1ccc(OC(F)(F)F)cc1)N1CCC(N(C2CC2)S(=O)(=O)c2cccc(C(F)(F)F)c2)CC1` the inhibition at 1 µM [12] was 73%, the IC50 [2] was 300 nM and the inhibition at 3 µM [13] was 88%. The inhibition at 10 µM [6] was 77% and the inhibition at 1 µM [8] was 0%.
Work on `NC(=O)c1ccc(C(=O)N2CCC(N(C3CC3)S(=O)(=O)c3cccc(C(F)(F)F)c3)CC2)cc1` yielded an inhibition at 1 µM [12] of 0%, an inhibition at 3 µM [13] of 0% and an inhibition [15] of 12%.
In the case of `CS(=O)(=O)c1ccc(F)cc1C(=O)N1CCC(N(C2CC2)S(=O)(=O)c2cc(C(F)(F)F)ccc2F)CC1`, the IC50 [2] is reported as 2500 nM.
Work on `NCC1(CC(=O)O)CCCCC1` [GABAPENTIN] yielded an Activity [25] of 71% and an Activity [26] of 48%.
`CS(=O)(=O)c1ccc(F)cc1C(=O)N1CCC(N(C2CC2)S(=O)(=O)c2ccc(C(F)(F)F)cc2)CC1` gave an inhibition [15] of 1%.

Reference: ChEMBL document CHEMBL2176883, “Aminopiperidine sulfonamide Cav2.2 channel inhibitors for the treatment of chronic pain” (J Med Chem, 2012)
